Experimental data from ChEMBL document CHEMBL5608187, “Discovery of pyridoquinoxaline-based new P-gp inhibitors as coadjutant against Multi Drug Resistance in cancer” (Eur J Med Chem, 2024).
Activity calls are given as the source filed them. No cut-off for these calls is given here.

Experiments:
[1] = test system: SK-HEP1; assay: Cytotoxicity against human SK-HEP1 cells assessed as inhibition of cell growth at 4 uM incubated for 72 hrs by SiR-DNA/CellTox Green Dye based fluorescence analysis; type: toxicity; settings: sk-hep1, 72 h
Procedure, shortened: (§1)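 Single-agent control at 4 µM, no anticancer drug. 500 cells/well with SiR-DNA and CellTox Green; imaged at addition and 72 h. Live count = total nuclei minus dead cells, expressed as percent growth. Three technical replicates.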

[2] = test system: HT-29; assay: Cytotoxicity against human HT-29 cells assessed as inhibition of cell growth at 4 uM incubated for 72 hrs by SiR-DNA/CellTox Green Dye based fluorescence analysis; type: toxicity; settings: ht-29, 72 h; procedure, shortened: as §1
[3] = test system: SK-HEP1; assay: Coadjutant activity against multidrug resistance in human SK-HEP1 cells assessed as potentiation of cisplatin-induced cell growth inhibition at 0.25 to 4 uM incubated for 72 hrs in presence of 0.25 uM cisplatin by SiR-DNA/CellTox Green Dye based fluorescence analysis; type: functional; settings: dose 0.25-4 µM
Procedure, shortened: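 Cisplatin co-treatment, 72 h imaging growth assay (SiR-DNA nuclei minus CellTox Green dead cells, 500 cells/well, phenol-red-free medium). Combinations: inhibitor fixed with cisplatin 0.1–100 µM, or cisplatin fixed at 0.25 µM with inhibitor 0.25–4 µM. Three technical replicates, mean ± SD; two-tailed t-test.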

O=C(Nc1ccccc1)c1ccccc1OCc1nc2cc3cccnc3cc2nc1COc1ccccc1C(=O)Nc1ccccc1
Activity [1]: Non-Toxic
Activity [2]: Non-Toxic
Activity [3]: inactive
